For data set [1], the system named is U87MG. Nature of the data set: MTT growth inhibition assay, U87MG. The class given is cell-based, human. Particulars: read-out: IC50, cytotoxicity U87MG, 72 hours, listed as 6 (BAP2). The gist of the method: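 U87MG seeded at 5000 cells/well, incubated overnight at 37 °C and 5% CO2, then given test compound or vehicle for 72 h. MTT (3 mg/mL) was added for 4 h at 37 °C. Formazan was dissolved in DMSO with 15 min shaking at room temperature and read at 570 nm. Inhibition was calculated as [1-(At-Ab)/(Ac-Ab)]×100 against untreated and blank wells.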
Background: Formazan colour is commonly taken as a measure of viable cells.

Data set [2] has as its target wild-type PDI (Homo sapiens, UniProt P07237). Nature of the data set: Thermal shift assay, wild-type PDI. The class given is binding. The method in brief: (§1)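 Purified PDI (wild-type, C53S/C397S or H256A; 0.5 mg/mL in 50 mM Tris, pH 7.0) was mixed with compound in DMSO and ROX dye. Samples were heated from 25 to 99 °C at 1 °C/min. Boltzmann melting temperature was compared with the 5% DMSO control.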

Data set [3] concerns the target T1, H256A PDI (Homo sapiens, UniProt P07237, H256A). Nature of the data set: Thermal shift assay, H256A PDI. The class given is binding. The following applies: 100 μM. The method in brief:
as §1

Data set [4] concerns the target C53S/C397S PDI (Homo sapiens, UniProt P07237, C397S/C53S). Kind of data set: Thermal shift assay, C53S/C397S PDI. Particulars: 100 μM. The class given is binding. The gist of the method:
as §1

Data set [5] concerns GRP78. Kind of data set: Western blot, GRP78 expression. The class given is cell-based, human. Particulars: U87MG cells; 20 μM (PACMA31 1.0 μM), 24 hours. The method in brief: (§2)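 Treated U87MG cells were lysed by sonication in Tris/NaCl/Triton X-100/SDS buffer (pH 7.4) and spun at 13,500×g, 4 °C, 10 min. Protein was quantified by BCA. 30 μg per lane ran on 10% gels and transferred to PVDF. Primary antibodies were applied overnight at 4 °C. Fluorescent secondaries were imaged.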

The test system of data set [6] is A172 cells. Nature of the data set: Wound healing assay. The class given is cell-based, human. The following applies: 24 hours, BAP2 at 10 μM. The method in brief: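 A172 cells were seeded at 50,000/well, grown overnight, then kept in serum-free DMEM for 24 h. A scratch was made and compounds added. Cells grew 24 h, until DMSO-control scratches closed, then were Giemsa-stained and imaged at 10X.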

Data set [7] relates to A172 cells. Kind of data set: Transwell migration assay. The class given is cell-based, human. Particulars: 4 hours, 30 μM. The method in brief: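 Treated A172 cells (1 x 10^5) were seeded into inserts with 8.0 µm PET membranes in serum-free medium. The lower well held DMEM with 10% FBS, and FBS-free wells served as control. After 4 h, cells were Giemsa-stained and 5 fields per well were imaged at 10X.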

Data set [8] relates to GBM cell. Kind of data set: Combination with As2O3, GBM cell proliferation. The class given is cell-based.
In data set [9] the test system is D54 cells. Nature of the data set: Clonogenic survival assay with ionizing radiation. Particulars: 1 μM, 0-6 Gy. The class given is cell-based. The gist of the method:
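D54 monolayer cells (37 °C, 5% CO2, mycoplasma-tested, STR-authenticated) were irradiated at 0, 1, 2, 4 or 6 Gy and plated immediately at 200, 200, 400, 600 and 1000 cells/well. Test compounds (1 μM), reference inhibitor (0.05 μM) or DMSO were added. After 10–12 days, colonies were stained with 0.1% crystal violet.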

Data set [10] has as its target T1, H256A PDI. Kind of data set: PDI reductase assay, H256A mutant PDI. The class given is biochemical. Particulars: 10 μM. The method in brief: (§3)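 N-terminal His-tagged human PDI was expressed in E. coli BL21(DE3) pLysS with 1 mM IPTG for 4 h at 37 °C. It was purified on Ni-NTA and dialyzed into 100 mM sodium phosphate, 2 mM EDTA, pH 7.0. PDI (0.4 μM) was preincubated 1 h with compound in phosphate/EDTA buffer with 8 μM DTT. DTT (500 μM) and bovine insulin (130 μM) were then added at room temperature. Aggregation was read at 620 nm. Percent activity came from the 0–80 min change, corrected for DTT alone.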

Data set [11] addresses b’ domain of PDI (Homo sapiens, UniProt P07237). Kind of data set: ANS spectral scan. The class given is binding. The following applies: 5 μM PDI, 100 μM compound. The gist of the method: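 Human PDI was preincubated with 100 μM compound or matching DMSO in TBS at 37 °C for 1 h. ANS was then added, followed by 20 min in the dark at 25 °C. Fluorescence spectrum: Ex 370 nm, Em 400–700 nm.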

In data set [12] the target is PDI (Homo sapiens, UniProt P07237). Kind of data set: PDI reductase assay after competition with N-acetyl cysteine. The class given is biochemical. Particulars: compound 40 μM, 0, 1, 2 or 5 mM NAC. The gist of the method:
as §3

For data set [13], the system named is EIF2α. Nature of the data set: Western blot, phosphorylation of EIF2α. The class given is cell-based, human. Particulars: U87MG and A172 cells; 20 μM (PACMA31 1.0 μM), 2 hours. The gist of the method: as §2
Data set [14] concerns MMP2. Kind of data set: Gelatin zymography and Western blot of conditioned media. The class given is cell-based, human. Particulars: U87MG cells, 10 μM (PACMA31 0.25 μM), 48 hours. The gist of the method:
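U87MG cells (0.5 x 10^6/well) attached overnight and were serum-starved 12 h before treatment. Cleared conditioned media (5 µg protein) ran on 10% SDS-PAGE with 0.1% gelatin. Gels were washed in 2.5% Triton X-100 Tris/CaCl2/ZnCl2 buffer, incubated overnight at 37 °C, then Coomassie R-250 stained and destained. Cleaved MMP2 in media was also assessed by Western blot.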
On the technique in general: A western blot detects proteins with antibodies after separation by electrophoresis.

Data set [15] deals with MMP9. Nature of the data set: Western blot of cell lysates, MMP9. The class given is cell-based, human. Particulars: U87MG cells, 10 μM (PACMA31 0.25 μM), 48 hours. The gist of the method:
as §2

Structures are written as SMILES.

b’ domain of PDI, sequence (P07237 18-508): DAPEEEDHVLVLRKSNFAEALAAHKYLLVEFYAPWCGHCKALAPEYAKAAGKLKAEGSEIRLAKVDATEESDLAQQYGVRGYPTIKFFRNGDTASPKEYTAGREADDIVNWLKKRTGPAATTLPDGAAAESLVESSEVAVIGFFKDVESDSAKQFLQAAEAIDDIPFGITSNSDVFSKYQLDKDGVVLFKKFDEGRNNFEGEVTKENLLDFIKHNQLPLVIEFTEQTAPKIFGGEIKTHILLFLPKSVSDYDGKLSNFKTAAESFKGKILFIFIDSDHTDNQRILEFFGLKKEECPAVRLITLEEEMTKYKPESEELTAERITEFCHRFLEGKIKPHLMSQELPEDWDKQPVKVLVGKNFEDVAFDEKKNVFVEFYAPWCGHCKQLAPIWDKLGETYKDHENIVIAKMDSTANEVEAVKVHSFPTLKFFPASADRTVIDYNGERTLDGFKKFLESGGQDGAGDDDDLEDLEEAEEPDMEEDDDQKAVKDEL
PDI, sequence (P07237 18-508): as above
wild-type PDI, sequence (P07237 18-508): as above
T1 sequence (P07237 18-508 H256A): as the sequence (P07237 18-508) above, with H239A counted along it
C53S/C397S PDI, sequence (P07237 18-508 C53S/C397S): as the sequence (P07237 18-508) above, with C36S, C380S counted along it

The IC50 is the concentration that inhibits the measured activity by half. In the case of `N#Cc1cccc(/C=C/C(=O)c2ccc(O)cc2)c1` [Compound 6, (E)-3-(3-(4-Hydroxyphenyl)-3-oxoprop-1-en-1-yl)benzonitrile], the IC50 in data set [1] came to 10.3 ± 2.3 µM. Also, the “increase of melting temperature” value in data set [2] (recombinant PDI, dose-dependent, up to 100 μM) was “more than 1 °C”. Besides, the “stabilization (thermal shift) in the H256A mutant” value in [3] was “abolished”. For the same compound, the “stabilization (thermal shift) in the C53S/C397S mutant” value in [4] is listed as “but not the C53S/C397S mutant”. Further, the “expression of GRP78” value in data set [5] is recorded as “increase in expression of GRP78”. In addition, in data set [6], the “wound healing / cell migration” value is “inhibited wound healing”. In addition, the transwell migration entry in [7] was “inhibited migration”. Moreover, in data set [8], the “inhibition of GBM cell proliferation in combination with As2O3” value is “synergistically”. The “synergy with ionizing radiation (IR)” value in data set [9] is “synergized with IR”. In addition, the “activity against H256A mutant PDI” value in data set [10] is “abolished upon mutation”. Besides, the “effect on ANS fluorescence” value in [11] was “hindered the ability of ANS to fluoresce”. Moreover, the “activity after competition with N-acetyl cysteine (NAC)” value in data set [12] (listed as BAP2) is on record as “unaffected by up to 5 mM NAC”.

With `C#CC(=O)N(c1ccc(OC)cc1OC)C(C(=O)NCC(=O)OCC)c1cccs1` (centres unmarked) [PACMA31, reference compound], in data set [2] (100 μM), the “stabilization of PDI to thermal denaturation” value is recorded as “does not stabilize PDI”. Also, the “phosphorylation of EIF2α” value in data set [13] is on record as “did not induce phosphorylation of EIF2α”. In [5], the “expression of GRP78” value was “increase in expression of GRP78”. The transwell migration result in [7] is “inhibited migration”. Further, the “MMP2 activity and secretion” value in data set [14] is “inhibit MMP2 activity and secretion”. In addition, the MMP9 expression entry in data set [15] is on record as “decreased”. In addition, the “effect on ANS fluorescence” value in data set [11] is “did not hinder dye fluorescence”. Moreover, in data set [12], the “activity after competition with N-acetyl cysteine (NAC)” value is listed as “significantly abolished”.

The values are drawn from PMC8276234 (Journal of medicinal chemistry, 2019).
